pIC50: −log10 of the molar value. Calls of active or inactive are those of the source. The calls are words filed in the database; no cut-off is given here.
Assays:
[1] = test system: Hepatitis C virus; assay: Inhibition of recombinant HCV1b NS5B Cdelta21 RNA dependent RNA polymerase P495L mutant TP1 binding site using poly rA/U12 template primer by liquid scintillation counting; parameters: species or system Hepatitis C virus subtype 1b
How it was run: (§1)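 Radiometric RdRp assay with His6-tagged NS5BCΔ21 (wild type or P495L, M423T, M414T mutants) purified from E. coli JM109(DE3) by Ni-NTA. Template-primer poly rA/U12. Compounds diluted serially in DMSO. Started with 1.0 mM MnCl2, stopped with ice-cold 10% TCA plus 0.5 mM pyrophosphate. Incorporated UTP TCA-precipitated on GF-B filters and scintillation counted. Activity set relative to DMSO control. IC50 from nonlinear fit of 8–12 concentrations, duplicate, two independent experiments.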

[2] = test system: Hepatitis C virus; assay: Ratio of IC50 for recombinant HCV1b NS5B Cdelta21 RNA dependent RNA polymerase P495L mutant TP1 binding site to IC50 for wild type recombinant C terminal His6-tagged HCV1b NS5B Cdelta21 RNA dependent RNA polymerase; parameters: species or system Hepatitis C virus subtype 1b
[3] = test system: BHK; assay: Inhibition of intracellular HCV NS5B RNA dependent RNA polymerase activity expressed in BHK cells at 100 uM after 42 hrs by renilla luciferase reporter gene assay; assay type: cell-based; conditions: Hepacivirus hominis
How it was run: (§2)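 BHK-NS5B-FRLuc reporter cells (DMEM, 10% heat-inactivated FBS, G418 1 mg/mL, blasticidin 10 µg/mL, 37°C, 5% CO2) treated with 100 µM compound or matching 1% DMSO for 42 hr. Lysates read by dual luciferase. Viability taken as firefly signal versus DMSO. Polymerase inhibition taken as percent reduction of Renilla/firefly ratio versus DMSO. At least three independent experiments in duplicate.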

[4] = test system: Hepatitis C virus; assay: Inhibition of wild type recombinant C terminal His6-tagged HCV1b NS5B Cdelta21 RNA dependent RNA polymerase activity expressed in Escherichia coli JM109 (DE3) at 100 uM using poly rA/U12 template primer by liquid scintillation counting; parameters: species or system Hepatitis C virus subtype 1b
How it was run: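 Radiometric RdRp assay with wild-type NS5BCΔ21 (genotype 1b), C-terminal His6, Ni-NTA purified from E. coli JM109(DE3); poly rA/U12 template-primer. Compounds from 10 mM DMSO stocks, single-point at 100 µM. Started with 1.0 mM MnCl2, stopped with ice-cold 10% TCA/0.5 mM pyrophosphate. Incorporated radioactive UTP TCA-precipitated on GF-B filters, scintillation-counted; activity relative to DMSO control set at 100%.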

[5] = test system: Hepatitis C virus; assay: Ratio of IC50 for recombinant HCV1b NS5B Cdelta21 RNA dependent RNA polymerase M414T mutant PP1 binding site to IC50 for wild type recombinant C terminal His6-tagged HCV1b NS5B Cdelta21 RNA dependent RNA polymerase; parameters: species or system Hepatitis C virus subtype 1b
[6] = test system: Hepatitis C virus; assay: Inhibition of recombinant HCV1b NS5B Cdelta21 RNA dependent RNA polymerase M414T mutant PP1 binding site using poly rA/U12 template primer by liquid scintillation counting; parameters: species or system Hepatitis C virus subtype 1b; how it was run: as §1
[7] = test system: Hepatitis C virus; assay: Ratio of IC50 for recombinant HCV1b NS5B Cdelta21 RNA dependent RNA polymerase M423T mutant TP2 binding site to IC50 for wild type recombinant C terminal His6-tagged HCV1b NS5B Cdelta21 RNA dependent RNA polymerase; parameters: species or system Hepatitis C virus subtype 1b
[8] = test system: Hepatitis C virus; assay: Inhibition of wild type recombinant C terminal His6-tagged HCV1b NS5B Cdelta21 RNA dependent RNA polymerase activity expressed in Escherichia coli JM109 (DE3) using poly rA/U12 template primer by liquid scintillation counting; parameters: species or system Hepatitis C virus subtype 1b; conditions: JM 109; how it was run: as §1
[9] = Cytotoxicity against BHK cells assessed as cell viability by firefly luciferase reporter gene assay; assay type: cell-based, Mesocricetus auratus; conditions: hamster; how it was run: as §2
[10] = test system: Hepatitis C virus; assay: Inhibition of recombinant HCV1b NS5B Cdelta21 RNA dependent RNA polymerase M423T mutant TP2 binding site using poly rA/U12 template primer by liquid scintillation counting; parameters: species or system Hepatitis C virus subtype 1b; how it was run: as §1

Compound	pIC50 [1]	Ratio IC50 [2]	inhibition [3]	inhibition at 100 µM [4] [%]	Ratio IC50 [5]	pIC50 [6]	Ratio IC50 [7]	pIC50 [8]	CC50 [9] [µM]	pIC50 [10]
CC1CS(=O)(=O)N(c2ccc(S(=O)(=O)Nc3cccc4cccnc34)cc2)C1=O (stereo unspecified)	4.37	<=1.4	40.5%	≥ 50	<=1.4	4.44	>4.5	4.44	> 100	< 3.60
CCOC(=O)/C(C#N)=C\c1cn(CCC(=O)O)nc1-c1ccc(F)cc1	4.46	<=1.4	44.2%	≥ 50	<=1.4	4.54	>4.5	4.48	> 100	< 3.60
O=C(CCS(=O)(=O)c1ccccc1)N1CCN(C(=O)CCS(=O)(=O)c2ccccc2)CC1	4.47	<=1.4	42.1%	≥ 50	<=1.4	4.42	>4.5	4.48	> 100	< 3.60
Cn1cc(C(=O)N2CCN(C(=O)c3ccc(F)cc3F)CC2)c2nn(-c3ccccc3)c(=O)c-2c1	4.39	<=1.4	43.3%	≥ 50	<=1.4	4.35	>4.5	4.40	> 100	< 3.60
Cc1cc(O)c(C(c2ccc(Cl)c(Cl)c2)c2c(O)cc(C)oc2=O)c(=O)o1	4.20	<=1.4	inactive	≥ 50	<=1.4	4.20	>4.5	4.25	> 100	< 3.60
COc1cc(/C=N/Nc2ccccc2C(=O)O)cc(Br)c1O	4.72	<=1.4	57.8%	≥ 50	<=1.4	4.63	8.5	4.69	> 100	3.76
O=C(O)c1ccc(Nc2nnc(-c3ccccc3)c(=O)[nH]2)cc1O	4.39	<=1.4	45.1%	≥ 50	<=1.4	4.28	>4.5	4.34	> 100	< 3.60
C/C(=N\Nc1ncnc2ccccc12)C(=O)O	4.85	<=1.4	62.4%	≥ 50	<=1.4	4.64	7.9	4.80	> 100	3.90
COc1cc(O)c2c(c1)oc(=O)c1c3cc(O)c(O)cc3oc21 [WEDELOLACTONE]	–	–	–	–	–	–	–	4.47	–	–
